The values below come from ChEMBL document CHEMBL1123923, “Steroidal silicon side-chain analogues as potential antifertility agents” (1987).

For assay [1], the species on record is Rattus norvegicus. The experiment in a line: Separation of antifertility from estrogenic activity in rats was measured. The assay is classed as functional.
For assay [2], the target named is Estrogen receptor (Rattus norvegicus) (UniProt P06211+Q62986).
The species named for assay [3] is Rattus norvegicus. The experiment in a line: Antifertility activity measured as minimum protective dose for prevention of pregnancy in rats. The assay is classed as functional. The arrangement: unit not given here. In short, it runs like this: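 Oral dosing in adult cycling female rats selected in the proestrous phase, 10 animals per dose, with treatment starting on the day of proestrus.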

`C=CC[Si](C#C[C@]1(O)CC[C@H]2[C@@H]3CCc4cc(O)ccc4[C@H]3CC[C@@]21C)(CC)CC` showed a Separation in assay [1] of 7. Besides, the Estrogenic potency in assay [2] was 44. This compound also returned an Antifertility potency in assay [3] of 300.

Turning to `CC[Si](C#C[C@]1(O)CC[C@H]2[C@@H]3CCc4cc(O)ccc4[C@H]3CC[C@@]21C)(CC)C(C)C`, in assay [1], the Separation is 10. This compound had an Estrogenic potency in assay [2] of 30. For the same compound, the Antifertility potency in assay [3] is 300.

The compound `CCC[Si](C#C[C@]1(O)CC[C@H]2[C@@H]3CCc4cc(O)ccc4[C@H]3CC[C@@]21C)(CC)CC` yielded a Separation in assay [1] of 8. Moreover, the Estrogenic potency in assay [2] was 39. The same compound came in with an Antifertility potency in assay [3] of 300.

Take `C=C([C@]1(O)CC[C@H]2[C@@H]3CCc4cc(O)ccc4[C@H]3CC[C@@]21C)[Si](CCC)(CCC)CCC`: in assay [1], the Separation turned out to be 4. Besides, the Estrogenic potency in assay [2] is 0.5. This compound yielded an Antifertility potency in assay [3] of 2.

In the case of `CCC(C)[Si](C#C[C@]1(O)CC[C@H]2[C@@H]3CCc4cc(O)ccc4[C@H]3CC[C@@]21C)(CC)CC` (some centres undefined), the Separation in assay [1] amounted to 5. In addition, the Estrogenic potency in assay [2] worked out at 57. The compound also displayed an Antifertility potency in assay [3] of 300.

In assay [1], `CC[Si](C#C[C@]1(O)CC[C@H]2[C@@H]3CCc4cc(O)ccc4[C@H]3CC[C@@]21C)(CC)CC` returned a Separation of 16. The compound further registered an Estrogenic potency in assay [2] of 37. This compound also showed an Antifertility potency in assay [3] of 600.

In assay [1], `CC(C)(C)C#C[C@]1(O)CC[C@H]2[C@@H]3CCc4cc(O)ccc4[C@H]3CC[C@@]21C` came in with a Separation of 14. Also, in assay [2], the Estrogenic potency was found to be 0.07. Besides, the Antifertility potency in assay [3] is 1.

In the case of `CC[Si](C#C[C@]1(O)CC[C@H]2[C@@H]3CCc4cc(O)ccc4[C@H]3CC[C@@]21C)(CC)C(C)(C)C`, the Separation in assay [1] was 10. In assay [2], this compound registered an Estrogenic potency of 31. Also, the Antifertility potency in assay [3] was 300.

With `C[C@]12CC[C@@H]3c4ccc(O)cc4CC[C@H]3[C@@H]1CC[C@@]2(O)C#C[Si](C)(C)CBr`, the Separation in assay [1] amounted to 7.4. In assay [2], this compound came in with an Estrogenic potency of 27. The same compound came in with an Antifertility potency in assay [3] of 200.

For the compound `CCCC[Si](C)(C)C#C[C@]1(O)CC[C@H]2[C@@H]3CCc4cc(O)ccc4[C@H]3CC[C@@]21C`, the Separation in assay [1] was found to be 15. The compound also showed an Estrogenic potency in assay [2] of 20. The Antifertility potency in assay [3] worked out at 300.

Turning to `C=C[Si](C)(C#C[C@]1(O)CC[C@H]2[C@@H]3CCc4cc(O)ccc4[C@H]3CC[C@@]21C)CC` (some centres undefined), the Separation in assay [1] is 11. This compound also displayed an Estrogenic potency in assay [2] of 28. For the same compound, the Antifertility potency in assay [3] amounted to 300.

With `CC[Si]1(C#C[C@]2(O)CC[C@H]3[C@@H]4CCc5cc(O)ccc5[C@H]4CC[C@@]32C)CCCCC1`, in assay [1], the Separation was 2.4. In assay [2], this compound had an Estrogenic potency of 85. Moreover, in assay [3], the Antifertility potency came out at 200.

In turn, `C[C@]12CC[C@@H]3c4ccc(O)cc4CC[C@H]3[C@@H]1CC[C@@]2(O)/C=C\[Si](C)(C)C` displayed a Separation in assay [1] of 10. Further, in assay [2], the Estrogenic potency came out at 0.5. Besides, the Antifertility potency in assay [3] turned out to be 5.

Regarding `C[C@]12CC[C@@H]3c4ccc(O)cc4CC[C@H]3[C@@H]1CC[C@@]2(O)C#C[Si](C)(C)CCl`, the Separation in assay [1] amounted to 9. In addition, in assay [2], the Estrogenic potency was 17. In assay [3], this compound showed an Antifertility potency of 150.

`C[C@]12CC[C@@H]3c4ccc(O)cc4CC[C@H]3[C@@H]1CC[C@@]2(O)C#C[Si](C)(C)CCCCl` returned a Separation in assay [1] of 8. The Estrogenic potency in assay [2] worked out at 25. The Antifertility potency in assay [3] is 200.

With `CC(Cl)[Si](C)(C)C#C[C@]1(O)CC[C@H]2[C@@H]3CCc4cc(O)ccc4[C@H]3CC[C@@]21C` (some centres undefined), in assay [1], the Separation stood at 7. The Estrogenic potency in assay [2] was found to be 45. This compound displayed an Antifertility potency in assay [3] of 300.

`C#C[Si](C#C[C@]1(O)CC[C@H]2[C@@H]3CCc4cc(O)ccc4[C@H]3CC[C@@]21C)(CC)CC`: the Separation in assay [1] is 16. Moreover, the Estrogenic potency in assay [2] was 37. The Antifertility potency in assay [3] worked out at 600.

In assay [1], `C=C([C@]1(O)CC[C@H]2[C@@H]3CCc4cc(O)ccc4[C@H]3CC[C@@]21C)[Si](C)(C)C` came in with a Separation of 5. In addition, the Estrogenic potency in assay [2] worked out at 0.4. Besides, in assay [3], the Antifertility potency turned out to be 2.

As for `CCC(C)[Si](C)(C)C#C[C@]1(O)CC[C@H]2[C@@H]3CCc4cc(O)ccc4[C@H]3CC[C@@]21C` (some centres undefined), the Separation in assay [1] turned out to be 15. The Estrogenic potency in assay [2] was determined as 20. This compound also came in with an Antifertility potency in assay [3] of 300.

In assay [1], `CC[Si]1(C#C[C@]2(O)CC[C@H]3[C@@H]4CCc5cc(O)ccc5[C@H]4CC[C@@]32C)CCCC1` displayed a Separation of 4.2. The compound also gave an Estrogenic potency in assay [2] of 120. In addition, the Antifertility potency in assay [3] worked out at 500.

In turn, `CC[Si](/C=C/[C@]1(O)CC[C@H]2[C@@H]3CCc4cc(O)ccc4[C@H]3CC[C@@]21C)(CC)CC` registered a Separation in assay [1] of 30. In assay [2], this compound displayed an Estrogenic potency of 0.04. The compound also showed an Antifertility potency in assay [3] of 1.31.

In the case of `CC[SiH](C#C[C@]1(O)CC[C@H]2[C@@H]3CCc4cc(O)ccc4[C@H]3CC[C@@]21C)CC`, the Separation in assay [1] is 21. The same compound had an Estrogenic potency in assay [2] of 29. The Antifertility potency in assay [3] is on record as 600.

The compound `CC[Si](/C=C\[C@]1(O)CC[C@H]2[C@@H]3CCc4cc(O)ccc4[C@H]3CC[C@@]21C)(CC)CC` registered a Separation in assay [1] of 20. The compound further displayed an Estrogenic potency in assay [2] of 0.5. In assay [3], this compound showed an Antifertility potency of 10.

Compound `CC(C)(C)[Si](C)(C)C#C[C@]1(O)CC[C@H]2[C@@H]3CCc4cc(O)ccc4[C@H]3CC[C@@]21C` came in with a Separation in assay [1] of 30. This compound also returned an Estrogenic potency in assay [2] of 20. The same compound gave an Antifertility potency in assay [3] of 600.

The compound `C[C@]12CC[C@@H]3c4ccc(O)cc4CC[C@H]3[C@@H]1CC[C@@]2(O)C#C[Si](C)(CCl)CCl` registered a Separation in assay [1] of 4. The Estrogenic potency in assay [2] came out at 39. The Antifertility potency in assay [3] was 150.

For the compound `C[C@]12CC[C@@H]3c4ccc(O)cc4CC[C@H]3[C@@H]1CC[C@@]2(O)C#C[Si](C)(C)C`, the Separation in assay [1] is reported as 4.7. For the same compound, the Estrogenic potency in assay [2] is 7. The compound also showed an Antifertility potency in assay [3] of 33.

Consider `C[C@]12CC[C@@H]3c4ccc(O)cc4CC[C@H]3[C@@H]1CC[C@@]2(O)C#C[Si](C)(C)c1ccccc1`, for which the Separation in assay [1] was found to be 4.7. Also, the Estrogenic potency in assay [2] was found to be 7. Further, the Antifertility potency in assay [3] amounted to 33.

The compound `C=CC[Si](C)(C)C#C[C@]1(O)CC[C@H]2[C@@H]3CCc4cc(O)ccc4[C@H]3CC[C@@]21C` had a Separation in assay [1] of 10. The same compound came in with an Estrogenic potency in assay [2] of 24. The compound also yielded an Antifertility potency in assay [3] of 250.
